Results as given in ChEMBL document CHEMBL4330093, “Biphenyl Gal and GalNAc FmlH Lectin Antagonists of Uropathogenic E. coli (UPEC): Optimization through Iterative Rational Drug Design” (J Med Chem, 2019).
Converted amounts (≈) assume the structure as drawn.

Key:
[1] = Stability of the compound in simulated intestinal fluid assessed as compound remaining after 2 hrs; format: ADME; details: for Stability: simulated gi fluid, 2 h
[2] = Stability in mouse plasma assessed as compound remaining after 2 hrs; format: ADME, cell-free; details: for Stability: 2 h
[3] = Stability of the compound in simulated gastric fluid assessed as compound remaining after 6 hrs; format: ADME; details: for Stability: simulated gi fluid, 6 h
[4] = Drug metabolism in mouse urine assessed as phenol product metabolite formation; format: ADME, tissue-based
[5] = Drug metabolism in mouse plasma assessed as phenol product metabolite formation; format: ADME, cell-free
[6] = Half life in mouse liver microsomes; format: ADME, Microsome; details: for t1/2: microsomes
[7] = Oral bioavailability in Sprague-Dawley rat at 10 mg/kg by LC/MS/MS analysis; format: ADME, organism-based; details: in vivo
[8] = Time at which plasma concentration stays above in vitro Escherichia coli C600 C-terminal 6His-tagged biotinylated FmlH lectin domain inhibitory IC50 in CD1 mouse at 20 mg/kg, ip by LC/MS/MS analysis; format: ADME, organism-based; details: in vivo
Procedure, shortened: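 After a single 20 mg/kg IP dose in mice, plasma concentrations were compared with the ELISA IC50 converted to ng/mL. Persistence beyond the last measured point was inferred by extrapolating the plasma kinetics. For the ELISA IC50, biotinylated FmlH lectin domain (20 μg/mL) bound to sialidase-treated bovine submaxillary mucin, with streptavidin-HRP/TMB readout at 450 nm.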

[9] = Plasma concentration in CD1 mouse at 20 mg/kg, ip after 4 hrs by LC/MS/MS analysis; format: ADME, organism-based
Procedure, shortened: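 Single 20 mg/kg intraperitoneal injection in mice. Plasma drug concentrations were followed over time, including 4 h and 8 h points. Cmax was read from the profile, AUC was calculated, and half-life was derived.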

[10] = Kinetic solubility of the compound at pH 7.4; format: physicochemical; details: buffer
[11] = Half life in Sprague-Dawley rat at 10 mg/kg, po or 3 mg/kg, iv by LC/MS/MS analysis; format: ADME, organism-based; details: in vivo
Procedure, shortened: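 Sprague-Dawley rats got a single 10 mg/kg oral or 3 mg/kg IV dose. Compound was measured over time in plasma and in urine, and t1/2 and clearance were derived from the plasma profile.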

solubility kinetic ([10]; read-out: Kinetic_solubility) [µM]	remaining at 2 h ([1]; simulated intestinal fluid, read-out: Stability) [%]	remaining at 2 h ([2]; read-out: Stability) [%]	remaining at 6 h ([3]; simulated gastric fluid, read-out: Stability) [%]	half-life ([6]; liver microsomes) [min]	SMILES	Stability [1] [%]	Stability [2] [%]	Stability [3] [%]	Drug metabolism [4]	Drug metabolism [5]	t1/2 [6] [min]	F [7] [%]	Time [8] [h]	concentration at 4 h [9] [ng/mL]	Kinetic_solubility [10] [µM]	half-life [11] [min]
–	–	–	–	–	CC(=O)N[C@H]1[C@H](Oc2cccc(F)c2-c2cccc(NS(C)(=O)=O)c2)O[C@H](CO)[C@H](O)[C@@H]1O	94	89	92	Metabolite_Detected	Metabolite_Detected	> 145	–	–	–	–	–
–	–	–	–	–	CC(=O)N[C@H]1[C@H](Oc2cccc(C)c2-c2cccc(NS(=O)(=O)C3CC3)c2)O[C@H](CO)[C@H](O)[C@@H]1O	100	84	100	Metabolite_Detected	Metabolite_Detected	> 145	< 1	–	–	–	–
–	–	–	–	–	CC(=O)N[C@H]1[C@H](Oc2cccc(C)c2-c2cccc(NS(C)(=O)=O)c2)O[C@H](CO)[C@H](O)[C@@H]1O	100	100	100	Metabolite_Detected	Metabolite_Detected	> 145	–	6	79.5	–	–
164 (≈ 87.7 µg/mL)	89	89	91	> 145	Cc1cccc(O[C@@H]2O[C@H](CO)[C@H](O)[C@H](O)C2NC(=O)C(F)(F)F)c1-c1cccc(NS(C)(=O)=O)c1 (single isomer, unassigned)	–	–	–	Metabolite_Detected	Metabolite_Detected	–	–	–	–	–	–
–	–	–	–	–	CC(=O)NC1[C@H](Oc2cccc(C(F)(F)F)c2-c2cccc(NS(C)(=O)=O)c2)O[C@H](CO)[C@H](O)[C@@H]1O (single isomer, unassigned)	92	92	89	Metabolite_Detected	Metabolite_Detected	> 145	< 1	–	–	197	69.6
–	–	–	–	–	CC(=O)NC1[C@H](Oc2cccc(C#N)c2-c2cccc(NS(C)(=O)=O)c2)O[C@H](CO)[C@H](O)[C@@H]1O (single isomer, unassigned)	100	89	87	Metabolite_Detected	Metabolite_Detected	> 145	–	–	–	196	–
